Reference: ChEMBL document CHEMBL3585302, “Synthesis and antibacterial activities of cadiolides A, B and C and analogues” (Bioorg Med Chem, 2015)
Active and inactive are the calls of the source. The calls are words filed in the database; no cut-off is given here.

Assays:
[1] = Selectivity index, ratio of cytotoxicity against human neutrophils by annexin V-FITC and propidium iodide staining based cytofluorometry to antibacterial IC50 against Enterococcus faecalis CECT 481; format: toxicity; settings: read-out: Selectivity Index
[2] = Selectivity index, ratio of cytotoxicity against human neutrophils by annexin V-FITC and propidium iodide staining based cytofluorometry to antibacterial IC50 against Escherichia coli CECT 405; format: toxicity; settings: read-out: Selectivity Index
[3] = Selectivity index, ratio of cytotoxicity against human neutrophils by MTT assay to antibacterial IC50 against Escherichia coli CECT 405; format: toxicity; settings: read-out: Selectivity Index
Staphylococcus aureus [4] = assay: Antibacterial activity against Staphylococcus aureus CECT 86 assessed as inhibition of microbial growth incubated for 18 hrs by 2-fold microtiter broth dilution method; format: functional, organism-based; settings: CECT 86, 18 h
Method in brief: (§1)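 Compounds in DMSO, ten 2-fold serial dilutions (125 down to 0.24 µg/mL tested). Bacteria at OD620 = 0.001 in Nutrient Broth mixed 1:1 with dilutions. Incubated overnight (18 h) at 28°C or 37°C according to strain. Growth read turbidimetrically at OD620. MIC is the lowest concentration giving complete growth inhibition. Triplicate runs. Tetracycline as reference.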

Escherichia coli [5] = assay: Antibacterial activity against Escherichia coli CECT 100 assessed as inhibition of microbial growth incubated for 18 hrs by 2-fold microtiter broth dilution method; format: functional, organism-based; settings: CECT 100, 18 h; method in brief: as §1
[6] = Selectivity index, ratio of cytotoxicity against human neutrophils by MTT assay to antibacterial IC50 against Salmonella typhi CECT 409; format: toxicity; settings: read-out: Selectivity Index
[7] = Toxicity in human neutrophils assessed as induction of apoptosis at 30 and 100 uM incubated for 24 hrs by annexin V-FITC and propidium iodide staining based cytofluorometry; format: cell-based; settings: neutrophil
Method in brief: (§2)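 Freshly isolated donor neutrophils (2 x 10⁶ cells/mL stock, diluted into supplemented RPMI) cultured 24 h with 30 or 100 µM. Stained with annexin V-FITC/propidium iodide; 1 x 10⁴ cells analysed by flow cytometry. Gating: annexin V+/PI− apoptotic, V+/PI+ late apoptotic/necrotic, V−/PI− viable. Mean ± SEM, n=3, compared against vehicle.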

Enterococcus faecalis [8] = assay: Antibacterial activity against Enterococcus faecalis CECT 481 assessed as inhibition of microbial growth incubated for 18 hrs by 2-fold microtiter broth dilution method; format: functional, organism-based; settings: CECT 481, 18 h; method in brief: as §1
[9] = Cytotoxicity against human neutrophils assessed as reduction in cell viability at 100 uM incubated for 24 hrs by MTT assay; format: cell-based; settings: neutrophil
Method in brief: (§3)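 Neutrophils from buffy coats of healthy donors were isolated by Ficoll-Hypaque gradient and seeded at 2 x 10⁵ cells/mL in supplemented RPMI. Exposed to 30 or 100 µM for 24 h at 37 °C, then MTT (2 mg/mL in PBS) added for 3 h. Formazan dissolved in DMSO and read at 560 and 630 nm. Mean ± SEM of n=6-9 independent experiments, compared against vehicle.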

[10] = Selectivity index, ratio of cytotoxicity against human neutrophils by MTT assay to antibacterial IC50 against Staphylococcus aureus CECT 86; format: toxicity; settings: read-out: Selectivity Index
[11] = Selectivity index, ratio of cytotoxicity against human neutrophils by MTT assay to antibacterial IC50 against Enterococcus faecalis CECT 481; format: toxicity; settings: read-out: Selectivity Index
Bacillus subtilis [12] = assay: Antibacterial activity against Bacillus subtilis CECT 35 assessed as inhibition of microbial growth incubated for 18 hrs by 2-fold microtiter broth dilution method; format: functional, organism-based; settings: CECT 35, 18 h; method in brief: as §1
[13] = Cytotoxicity against human neutrophils assessed as reduction in cell viability at 30 uM incubated for 24 hrs by MTT assay; format: cell-based; settings: neutrophil; method in brief: as §3
[14] = Selectivity index, ratio of cytotoxicity against human neutrophils by annexin V-FITC and propidium iodide staining based cytofluorometry to antibacterial IC50 against Staphylococcus aureus CECT 86; format: toxicity; settings: read-out: Selectivity Index
Escherichia coli [15] = assay: Antibacterial activity against Escherichia coli CECT 405 assessed as inhibition of microbial growth incubated for 18 hrs by 2-fold microtiter broth dilution method; format: functional, organism-based; settings: CECT 405, 18 h; method in brief: as §1
[16] = Toxicity in human neutrophils assessed as induction of necrosis at 100 uM incubated for 24 hrs by annexin V-FITC and propidium iodide staining based cytofluorometry; format: cell-based; settings: neutrophil; method in brief: as §2
Salmonella typhi [17] = assay: Antibacterial activity against Salmonella typhi CECT 409 assessed as inhibition of microbial growth incubated for 18 hrs by 2-fold microtiter broth dilution method; format: functional, organism-based, Salmonella enterica subsp. enterica serovar Typhi; settings: Salmonella enterica, CECT 409, 18 h
Method in brief: (§4)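 Compounds in DMSO, ten 2-fold serial dilutions (125 down to 0.24 µg/mL), mixed 1:1 with bacteria in Nutrient Broth at OD620 = 0.001. Incubated overnight (18 h) at 28 or 37 °C depending on strain. Growth read turbidimetrically at OD620; MIC is the lowest concentration completely inhibiting growth, per CLSI. Triplicate runs; tetracycline reference.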

[18] = Selectivity index, ratio of cytotoxicity against human neutrophils by annexin V-FITC and propidium iodide staining based cytofluorometry to antibacterial IC50 against Salmonella typhi CECT 409; format: toxicity; settings: read-out: Selectivity Index
Bacillus cereus [19] = assay: Antibacterial activity against Bacillus cereus CECT 148 assessed as inhibition of microbial growth incubated for 18 hrs by 2-fold microtiter broth dilution method; format: functional, organism-based; settings: CECT 148, 18 h; method in brief: as §1
[20] = test system: Pectobacterium carotovorum; assay: Antibacterial activity against Erwinia carotovora CECT 225 assessed as inhibition of microbial growth incubated for 18 hrs by 2-fold microtiter broth dilution method; format: functional, organism-based; settings: CECT 225, 18 h; method in brief: as §1
[21] = Toxicity in human neutrophils assessed as cell survival at 30 uM incubated for 24 hrs by annexin V-FITC and propidium iodide staining based cytofluorometry; settings: neutrophil; method in brief: as §2
Bacillus subtilis [22] = assay: Antibacterial activity against Bacillus subtilis CECT 35 assessed as inhibition of microbial growth at 125 ug/ml incubated for 18 hrs by 2-fold microtiter broth dilution method; format: functional, organism-based; method in brief: as §1
Salmonella typhi [23] = assay: Antibacterial activity against Salmonella typhi CECT 409 assessed as inhibition of microbial growth at 125 ug/ml incubated for 18 hrs by 2-fold microtiter broth dilution method; format: functional, organism-based; settings: Salmonella enterica subsp. enterica serovar Typhi; method in brief: as §4
[24] = test system: Pectobacterium carotovorum; assay: Antibacterial activity against Erwinia carotovora CECT 225 assessed as inhibition of microbial growth at 125 ug/ml incubated for 18 hrs by 2-fold microtiter broth dilution method; format: functional, organism-based; method in brief: as §1
Escherichia coli [25] = assay: Antibacterial activity against Escherichia coli CECT 405 assessed as inhibition of microbial growth at 125 ug/ml incubated for 18 hrs by 2-fold microtiter broth dilution method; format: functional, organism-based; method in brief: as §1
Escherichia coli [26] = assay: Antibacterial activity against Escherichia coli CECT 100 assessed as inhibition of microbial growth at 125 ug/ml incubated for 18 hrs by 2-fold microtiter broth dilution method; format: functional, organism-based; method in brief: as §1
Enterococcus faecalis [27] = assay: Antibacterial activity against Enterococcus faecalis CECT 481 assessed as inhibition of microbial growth at 125 ug/ml incubated for 18 hrs by 2-fold microtiter broth dilution method; format: functional, organism-based; method in brief: as §1
Bacillus cereus [28] = assay: Antibacterial activity against Bacillus cereus CECT 148 assessed as inhibition of microbial growth at 125 ug/ml incubated for 18 hrs by 2-fold microtiter broth dilution method; format: functional, organism-based; method in brief: as §1
Staphylococcus aureus [29] = assay: Antibacterial activity against Staphylococcus aureus CECT 86 assessed as inhibition of microbial growth at 125 ug/ml incubated for 18 hrs by 2-fold microtiter broth dilution method; format: functional, organism-based; method in brief: as §1

SMILES	selectivity ratio [1]	selectivity ratio [2]	selectivity ratio [3]	IC50 (Staphylococcus aureus [4])	MIC (Staphylococcus aureus [4])	IC50 (Escherichia coli [5])	MIC (Escherichia coli [5])	selectivity ratio [6]	Activity [7]	IC50 (Enterococcus faecalis [8])	MIC (Enterococcus faecalis [8])	Activity [9]	growth inhibition (GI) (Bacillus subtilis [22])	growth inhibition (GI) (Salmonella typhi [23])	growth inhibition (GI) [24]	growth inhibition (GI) (Escherichia coli [25])	growth inhibition (GI) (Escherichia coli [26])	growth inhibition (GI) (Enterococcus faecalis [27])	growth inhibition (GI) (Bacillus cereus [28])	growth inhibition (GI) (Staphylococcus aureus [29])	further results
O=C1O/C(=C\c2ccc(O)c(Br)c2)C(c2ccc(O)c(Br)c2)=C1C(=O)c1ccco1	5	5	5	3.66 µM	1.95 µg/mL	29.4 µM	15.6 µg/mL	5	Non-toxic	3.66 µM	1.95 µg/mL	Toxic	–	–	–	–	–	–	–	–	selectivity ratio [10]: 5; selectivity ratio [11]: 5; MIC (Bacillus subtilis [12]): 125 µg/mL; Activity [13]: Non-toxic; selectivity ratio [14]: 5; IC50 (Escherichia coli [15]): 3.66 µM; MIC (Escherichia coli [15]): 1.95 µg/mL; Activity [16]: 95%; IC50 (Salmonella typhi [17]): 3.66 µM; MIC (Salmonella typhi [17]): 1.95 µg/mL; selectivity ratio [18]: 5; IC50 (Bacillus cereus [19]): 3.66 µM; MIC (Bacillus cereus [19]): 1.95 µg/mL; MIC [20]: 125 µg/mL; Activity [21]: Non-toxic
O=C1O/C(=C\c2ccc(O)c(Br)c2)C(c2cc(Br)c(O)c(Br)c2)=C1C(=O)c1ccc(O)c(Br)c1	5	5	5	2.72 µM	1.95 µg/mL	> 175 µM	> 125 µg/mL	5	Non-toxic	2.72 µM	1.95 µg/mL	Toxic	–	–	–	–	–	–	–	–	selectivity ratio [10]: 5; selectivity ratio [11]: 5; MIC (Bacillus subtilis [12]): 125 µg/mL; Activity [13]: Non-toxic; selectivity ratio [14]: 5; IC50 (Escherichia coli [15]): 2.72 µM; MIC (Escherichia coli [15]): 1.95 µg/mL; Activity [16]: 36%; IC50 (Salmonella typhi [17]): 2.72 µM; MIC (Salmonella typhi [17]): 1.95 µg/mL; selectivity ratio [18]: 5; IC50 (Bacillus cereus [19]): 2.72 µM; MIC (Bacillus cereus [19]): 1.95 µg/mL; MIC [20]: 125 µg/mL; Activity [21]: Non-toxic
COc1c(Br)cc(C2=C(C(=O)c3cc(Br)c(O)c(Br)c3)C(=O)O/C2=C\c2ccc(O)cc2)cc1Br	–	–	–	–	–	–	–	–	–	–	–	–	inactive	inactive	inactive	inactive	inactive	inactive	inactive	inactive	–
COc1c(Br)cc(C2=C(C(=O)c3ccco3)C(=O)O/C2=C\c2ccc(O)c(Br)c2)cc1Br	–	–	–	–	–	–	–	–	–	–	–	–	inactive	inactive	inactive	inactive	inactive	inactive	inactive	inactive	–
COc1ccc(C2=C(C(=O)c3ccco3)C(=O)O/C2=C\c2ccc(O)c(Br)c2)cc1Br	–	–	–	–	–	–	–	–	–	–	–	–	inactive	inactive	inactive	inactive	inactive	inactive	inactive	inactive	–
